From ChEMBL document CHEMBL3124806, “Imidazopyridine-fused [1,3]-diazepinones: synthesis and antiproliferative activity” (Eur J Med Chem, 2014)
Active and inactive are the calls of the source. The calls are words filed in the database; no cut-off is given here.

Experiments:
[1] = Cytotoxicity against human CAL-1 cells assessed as reduction in cell growth at 1 to 10 uM after 48 hrs by MTT assay relative to untreated control; type: functional; design: scale not given: the % may be the effect or the level left
How it was run: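 CAL1 melanoma cells grown in DMEM with 2 mM L-glutamine and 10% FCS at 37 °C, 5% CO2. Seeded at 10^4 cells/well, grown 24 h, then treated 48 h across 100–0.01 μM (compounds dissolved in medium). Read-out: 0.5 mg mL⁻¹ MTT for 4 h, crystals dissolved in EtOH/DMSO 1:1, absorbance at 540 nm.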

MDA-MB-435 [2] = test: Induction of apoptosis in human MDA-MB-435 cells assessed as dispersed and rounded cells at 5 uM after 20 hrs by Hoechst 33342 staining-based phase-contrast microscopy; type: functional, cell-based
How it was run: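 MDA-MB-435 human melanoma cells were grown in Ham's F12/DMEM (1:1) with 10% FCS and antibiotics at 37 °C under 5% CO₂. Cells were exposed to 5 μM compound or left untreated. They were imaged by phase-contrast microscopy 20 h after treatment.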

SK-MEL-2 [3] = test: Cytotoxicity against human SK-MEL-2 cells after 48 hrs by SRB assay; type: functional; settings: SK-MEL-2, 48 h
How it was run: (§1)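 NCI-60 five-dose screen: cells exposed continuously for 48 h across 100 to 0.01 µM. Growth or viability estimated by sulforhodamine B protein staining, read spectrophotometrically against untreated controls; IC50 taken from the dose-response.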

M14 = test: Cytotoxicity against human M14 cells after 48 hrs by SRB assay; type: functional; settings: M14, 48 h
How it was run: (§2)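 NCI-60 five-dose testing, 100 to 0.01 µM, under a 48 h continuous-exposure protocol. Growth estimated by SRB protein assay, read spectrophotometrically against untreated controls; IC50 derived from the dose-response.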

COLO 205 = test: Cytotoxicity against human COLO205 cells after 48 hrs by SRB assay; type: functional; settings: COLO 205, 48 h; how it was run: as §2
SK-MEL-5 = test: Cytotoxicity against human SK-MEL-5 cells after 48 hrs by SRB assay; type: functional; settings: SK-MEL-5, 48 h
How it was run: (§3)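 NCI-60 five-dose mode on the full human tumour line panel. Concentrations ran from 100 to 0.01 µM with 48 h continuous exposure. Growth was estimated by SRB protein staining against untreated controls, and IC50 values were derived from the dose–response.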

MDA-MB-435 [4] = test: Cytotoxicity against human MDA-MB-435 cells at 5 uM by MTT assay; type: functional, cell-based; settings: TDE = time-dependent effect
How it was run: (§4)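 MDA-MB-435 cells in DMEM/Ham's F12 (1:1) with 10% FCS, 37 °C, 5% CO2. Time course at a fixed 5 µM, incubated 8, 16, 24 or 48 h. Viability then read by MTT reduction (0.5 mg/mL, 4 h), formazan dissolved in EtOH/DMSO, absorbance at 540 nm, as percent living cells.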

A498 = test: Cytotoxicity against human A498 cells after 48 hrs by SRB assay; type: functional; settings: A498, 48 h; how it was run: as §2
[5] = Cytotoxicity against human OVCAR4 cells after 48 hrs by SRB assay; type: functional; settings: OVCAR-4, 48 h; how it was run: as §1
ACHN = test: Cytotoxicity against human ACHN cells after 48 hrs by SRB assay; type: functional; how it was run: as §2
Malme-3M = test: Cytotoxicity against human MALME-3M cells after 48 hrs by SRB assay; type: functional; how it was run: as §2
SN12C = test: Cytotoxicity against human SN12C cells after 48 hrs by SRB assay; type: functional; how it was run: as §3
[6] = Cytotoxicity against human NCI-ADR-RES cells after 48 hrs by SRB assay; type: functional; how it was run: as §1
MOLT-4 = test: Cytotoxicity against human MOLT4 cells after 48 hrs by SRB assay; type: functional; settings: MOLT-4, 48 h; how it was run: as §1
[7] = Cytotoxicity against human Hs578T cells after 48 hrs by SRB assay; type: functional; settings: Hs-578T; how it was run: as §2
MDA-MB-435 [8] = test: Cytotoxicity against human MDA-MB-435 cells at 5 uM after 8 hrs by MTT assay; type: functional; how it was run: as §4
MDA-MB-435 [9] = test: Induction of apoptosis in human MDA-MB-435 cells assessed as chromatin condensation at 5 uM after 20 hrs by Hoechst 33342 staining-based phase-contrast microscopy; type: functional, cell-based
KM12 = test: Cytotoxicity against human KM12 cells after 48 hrs by SRB assay; type: functional; settings: KM12, 48 h; how it was run: as §2
HL-60(TB) = test: Cytotoxicity against human HL-60(TB) cells after 48 hrs by SRB assay; type: functional; settings: HL-60, 48 h
How it was run: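 NCI-60 human tumour cell line panel; continuous 48 h exposure to five concentrations from 100 to 0.01 µM. Cell growth was read spectrophotometrically by sulforhodamine B protein staining against untreated controls, and […] was taken from the dose–response.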

DU-145 = test: Cytotoxicity against human DU145 cells after 48 hrs by SRB assay; type: functional; settings: DU-145, 48 h; how it was run: as §2
BT-549 = test: Cytotoxicity against human BT549 cells after 48 hrs by SRB assay; type: functional; settings: BT-549, 48 h; how it was run: as §2
HOP-62 = test: Cytotoxicity against human HOP62 cells after 48 hrs by SRB assay; type: functional; settings: HOP-62, 48 h; how it was run: as §2
SK-MEL-2 [10] = test: Cytotoxicity against human SK-MEL-2 cells assessed as cell growth at 10 uM after 48 hrs by MTT assay relative to untreated control; type: functional; settings: SK-MEL-2, 48 h, read-out: Activity
How it was run: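 Melanoma lines grown at 37 °C in humidified 5% CO2: MDA-MB-435 in DMEM/Ham's F12 1:1 with 10% FCS and antibiotics, SK-MEL-2 in RPMI-1640 with 10% FCS. Cells plated 24 h, then exposed 48 h to 100–0.01 µM (dilutions from fresh 100 µM stock in medium). MTT 0.5 mg/mL added for 4 h, crystals dissolved in EtOH/DMSO 1:1, absorbance read at 540 nm. Mean ± SD of three independent experiments.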

UACC-62 = test: Cytotoxicity against human UACC62 cells after 48 hrs by SRB assay; type: functional; settings: UACC-62, 48 h; how it was run: as §3
[11] = read-out: LC50 (the source's name)

C[C@@H]1NC(c2ccccc2)=Nc2nc3ccccn3c2C1=O
Activity [1]: 20%

C[C@@H]1NC(c2ccc(Br)cc2)=Nc2nc3ccccn3c2C1=O
Activity (MDA-MB-435 [2]): Active | GI50 (SK-MEL-2 [3]): 15.7 µM | TGI (SK-MEL-2 [3]): > 100 µM | CC50 (SK-MEL-2 [3]; [11]): > 100 µM | GI50 (M14): 3.2 µM | TGI (M14): 48.2 µM | CC50 (M14; [11]): > 100 µM | GI50 (COLO 205): 1.87 µM | TGI (COLO 205): 4.75 µM | CC50 (COLO 205; [11]): 95.8 µM | GI50 (SK-MEL-5): 2.24 µM | TGI (SK-MEL-5): 40.5 µM | CC50 (SK-MEL-5; [11]): > 100 µM | Activity (MDA-MB-435 [4]): tde | GI50 (A498): 3.26 µM | TGI (A498): 38.2 µM | CC50 (A498; [11]): > 100 µM | GI50 [5]: 17.9 µM | TGI [5]: > 100 µM | CC50 [5, 11]: > 100 µM | GI50 (ACHN): 6.75 µM | TGI (ACHN): > 100 µM | CC50 (ACHN; [11]): > 100 µM | GI50 (Malme-3M): 15.2 µM | TGI (Malme-3M): > 100 µM | CC50 (Malme-3M; [11]): > 100 µM | GI50 (SN12C): 17.6 µM | TGI (SN12C): > 100 µM | CC50 (SN12C; [11]): > 100 µM | GI50 [6]: 7.45 µM | TGI [6]: > 100 µM | CC50 [6, 11]: > 100 µM | GI50 (MOLT-4): 12.8 µM | TGI (MOLT-4): > 100 µM | CC50 (MOLT-4; [11]): > 100 µM | GI50 [7]: 2.81 µM | TGI [7]: 52 µM | CC50 [7, 11]: > 100 µM | Activity (MDA-MB-435 [8]): 35% | Activity (MDA-MB-435 [9]): Active | GI50 (KM12): 3.39 µM | TGI (KM12): > 100 µM | CC50 (KM12; [11]): > 100 µM | GI50 (HL-60(TB)): 6.49 µM | TGI (HL-60(TB)): > 100 µM | CC50 (HL-60(TB); [11]): > 100 µM | GI50 (DU-145): 23.2 µM | TGI (DU-145): > 100 µM | CC50 (DU-145; [11]): > 100 µM | GI50 (BT-549): 5.49 µM | TGI (BT-549): > 100 µM | CC50 (BT-549; [11]): > 100 µM | GI50 (HOP-62): 5.75 µM | TGI (HOP-62): > 100 µM | CC50 (HOP-62; [11]): > 100 µM | growth at 10 µM (SK-MEL-2 [10]): 32% | GI50 (UACC-62): 4.35 µM | TGI (UACC-62): > 100 µM | CC50 (UACC-62; [11]): > 100 µM
